Data as given in ChEMBL document CHEMBL1134589, “Antimalarial simplified 3-aryltrioxanes: synthesis and preclinical efficacy/toxicity testing in rodents” (2001).

Key:
Mus musculus [1] = test: Antimalarial efficacy against Plasmodium berghei in mice (Mus musculus) when administered intravenously each day for 4 days to five mice (Mus musculus) per dose regimen; format: functional; settings: iv, 96 h
Procedure, shortened: (§1)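 P. berghei-infected mice; four doses (1, 3, 10 and 30 mg/kg) given once daily for four days, five mice per dose regimen, by sc or iv route as per line. ED50 and ED90 derived from the dose–response, reported in mg/kg and µmol/kg.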

Mus musculus [2] = test: Antimalarial efficacy against Plasmodium berghei in mice (Mus musculus) when administered subcutaneously each day for 4 days to five mice (Mus musculus) per dose regimen; format: functional; settings: sc, 96 h; procedure, shortened: as §1

| Structure (SMILES) | ED50 (Mus musculus [1]) | ED90 (Mus musculus [1]) | ED50 (Mus musculus [2]) | ED90 (Mus musculus [2]) |
| --- | --- | --- | --- | --- |
| CO[C@@H]1O[C@@]2(c3ccc(F)cc3)CC[C@H]3CCCC[C@]31OO2 | 4 mg/kg | 8 mg/kg | 4.7 mg/kg | 8.3 mg/kg |
| CCO[C@H]1O[C@@H]2O[C@@]3(C)CC[C@H]4[C@H](C)CC[C@@H]([C@H]1C)[C@@]24OO3 [ARTEMOTIL] | 0.46 mg/kg | – | 0.9 mg/kg | 1.4 mg/kg |
| C[C@@H]1[C@H](OCc2ccc(C(=O)O)cc2)O[C@@H]2O[C@@]3(C)CC[C@@H]4[C@@H](C)CC[C@@H]1[C@]24OO3 [ARTELINIC ACID] | 4.3 mg/kg | 15.5 mg/kg | 6.6 mg/kg | 14 mg/kg |
| CO[C@@H]1O[C@@]2(c3ccc(C(=O)O)cc3)CC[C@H]3CCCC[C@]31OO2 | 19.5 mg/kg | 55 mg/kg | 22.5 mg/kg | 112 mg/kg |
| CCN(CC)CCCC(C)Nc1ccnc2cc(Cl)ccc12 (stereo unspecified) [CHLOROQUINE] | 5 mg/kg | – | 1 mg/kg | – |
| CO[C@H]1O[C@@]2(c3ccc(C(=O)O)cc3)CC[C@H]3CCCC[C@]31OO2 | 16.5 mg/kg | 48 mg/kg | 10.5 mg/kg | 19.5 mg/kg |
